The target in data set [1] is Cathepsin K (Homo sapiens, UniProt P43235). Put plainly: Inhibitory activity against humanized rabbit cathepsin K. Further details: species or system Oryctolagus cuniculus.
The subject of another data set is Osteoclast. In words: Effect of compound on degradation of collagen in osteoclast bone resorption assay. The format is functional, cell-based. As to conditions: Oryctolagus cuniculus.
Data set [2] deals with T1, Cathepsin K (Oryctolagus cuniculus, UniProt P43236).
T1 sequence (P43236 whole entry): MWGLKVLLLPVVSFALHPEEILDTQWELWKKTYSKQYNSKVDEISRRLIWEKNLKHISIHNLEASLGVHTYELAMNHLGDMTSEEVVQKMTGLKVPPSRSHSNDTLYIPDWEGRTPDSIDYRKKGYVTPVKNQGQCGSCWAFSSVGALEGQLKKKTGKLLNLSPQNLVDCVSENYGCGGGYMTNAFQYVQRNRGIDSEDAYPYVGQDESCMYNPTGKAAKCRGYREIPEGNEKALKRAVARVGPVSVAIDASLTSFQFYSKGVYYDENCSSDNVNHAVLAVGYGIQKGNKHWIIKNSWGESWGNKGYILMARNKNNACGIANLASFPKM
Put plainly: Inhibitory activity against rabbit cathepsin K.

The subject of the next data set is A20. Put plainly: Effect of compound on antigen presentation in mouse A20 cells transfected with PC-specific mIgM by IL-2 secretion. The format is functional, cell-based. In short, it runs like this: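 A20 cells transfected with PC-specific mIgM (1×10^5) preincubated with compound 60 min at 37 °C in RPMI 1640 with 10% FBS, glutamine and β-mercaptoethanol. DO.11.10 T cells (1×10^5) and PC-OVA antigen (30 μg/mL) added, then incubated overnight. IL-2 secreted into medium measured by ELISA. IC50 taken against DMSO as the no-inhibition control; at least duplicate experiments.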

The target of data set [3] is T2, Cathepsin B (Homo sapiens, UniProt P07858). In words: Inhibitory activity against human cathepsin B.
The target in data set [4] is T3, Cathepsin S (Mus musculus, UniProt O70370). Put plainly: Inhibitory activity against mouse cathepsin S.
Data set [5] has as its target T3, Cathepsin S. Put plainly: Inhibitory activity against mouse cathepsin S in mouse splenocytes. The format is cell-based. In short, it runs like this:
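Splenocytes from 8–10-week C57Bl/6 mouse spleens, red cells lysed in NH4Cl buffer, suspended at 2.5×10^7 cells/mL in RPMI/HEPES pH 7. Preincubated with compound 60 min at 37 °C, then iodinated probe BIL-DMK (1 nM) added for 20 min.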

A short description of data set [6]: Dissociation constant, pKa of the compound. The format is physicochemical.
In data set [7] the target is T4, Cathepsin S (Homo sapiens, UniProt P25774). Put plainly: Inhibitory activity against human cathepsin S.
In data set [8] the target is T5, Procathepsin L (Homo sapiens, UniProt P07711). In words: Inhibitory activity against human cathepsin L expressed in HepG2 cells. The format is cell-based.
Data set [9] addresses T2, Cathepsin B. Put plainly: Inhibitory activity against human cathepsin B expressed in HepG2 cells. The format is cell-based.
Data set [10] has as its target T5, Procathepsin L. Put plainly: Inhibitory activity against human cathepsin L.
The nature of data set [11]: Partition co-efficient, logP of the compound. The format is physicochemical. As to conditions: octanol/water.
The target in data set [12] is T4, Cathepsin S. Put plainly: Inhibitory activity against human cathepsin S expressed in ramos cells. The format is cell-based.
The nature of data set [13]: Volume of distribution in rat administered with 5 mg/kg, iv. The format is ADME, organism-based. Further details: dose 5 mg/kg, route intravenous. As to conditions: in vivo, read-out: Vdss.
Data set [14] has as its system Rattus norvegicus. Put plainly: Plasma concentration in rat at 5 mg/kg, iv. The format is ADME, organism-based. The arrangement: dose 5 mg/kg, route intravenous. As to conditions: in vivo. In short, it runs like this:
(§1)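 Rats dosed 10 mg/kg po or 5 mg/kg iv; tissues and plasma taken 2 h after dosing. Tissue weighed, homogenized in 2 volumes water, then 3 volumes acetonitrile with internal standard, homogenized again and centrifuged. Supernatant quantified by LC-MS/MS against a standard curve from spiked rat plasma.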

Data set [15] has as its system Rattus norvegicus. Put plainly: Volume of distribution in rat administered with 10 mg/kg, po. The format is ADME, organism-based. Further details: dose 10 mg/kg, route oral. The note with it: in vivo.
Data set [16] concerns Rattus norvegicus. In words: Plasma concentration in rat at 10 mg/kg, po. The format is ADME, organism-based. As to conditions: in vivo. The arrangement: dose 10 mg/kg, route oral. The procedure, abridged:
as §1

T5 sequence (P07711 whole entry): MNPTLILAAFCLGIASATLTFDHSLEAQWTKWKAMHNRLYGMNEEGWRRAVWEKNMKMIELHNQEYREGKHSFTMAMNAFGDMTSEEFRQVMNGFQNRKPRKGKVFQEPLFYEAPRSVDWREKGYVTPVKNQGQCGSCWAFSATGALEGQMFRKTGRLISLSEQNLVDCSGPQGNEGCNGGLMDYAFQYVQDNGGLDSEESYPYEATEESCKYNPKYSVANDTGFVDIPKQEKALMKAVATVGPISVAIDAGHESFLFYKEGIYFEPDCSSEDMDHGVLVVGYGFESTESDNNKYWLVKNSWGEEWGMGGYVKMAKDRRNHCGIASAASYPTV
T3 sequence (O70370 whole entry): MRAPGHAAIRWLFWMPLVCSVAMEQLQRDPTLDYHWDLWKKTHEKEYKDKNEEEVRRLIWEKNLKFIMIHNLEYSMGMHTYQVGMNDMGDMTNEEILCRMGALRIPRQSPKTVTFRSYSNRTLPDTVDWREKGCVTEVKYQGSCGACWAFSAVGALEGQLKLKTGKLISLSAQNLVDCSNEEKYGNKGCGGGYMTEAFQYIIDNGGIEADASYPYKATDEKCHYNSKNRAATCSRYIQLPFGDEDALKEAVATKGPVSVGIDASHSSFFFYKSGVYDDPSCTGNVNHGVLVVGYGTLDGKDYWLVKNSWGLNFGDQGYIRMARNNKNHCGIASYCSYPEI
T4 sequence (P25774 whole entry): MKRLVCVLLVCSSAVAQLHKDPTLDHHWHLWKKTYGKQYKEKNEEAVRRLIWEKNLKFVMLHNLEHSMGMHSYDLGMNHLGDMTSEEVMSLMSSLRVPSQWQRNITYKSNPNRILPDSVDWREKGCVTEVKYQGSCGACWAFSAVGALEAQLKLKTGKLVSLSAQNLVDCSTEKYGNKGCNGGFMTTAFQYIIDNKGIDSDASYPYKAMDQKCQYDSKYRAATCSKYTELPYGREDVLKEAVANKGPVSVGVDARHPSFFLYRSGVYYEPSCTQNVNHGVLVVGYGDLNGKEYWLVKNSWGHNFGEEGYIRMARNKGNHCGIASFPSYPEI

As to `CC(C)C[C@@H](C(=O)NCC#N)c1cccc(-c2ccc(N3CCNCC3)cc2)c1`, the IC50 (usually the point on the concentration scale where inhibition reaches its midpoint) against Cathepsin K [1] was found to be 7.8 nM; in the data set on Osteoclast it was 149 nM; against Cathepsin K [2], 33 nM; with A20, 8600 nM; at Cathepsin B [3], 86000 nM; on Cathepsin S [4] it was 34100 nM. Further, the IC50 amounted to 740 nM on Cathepsin S [5]; 20000 nM against Cathepsin S [7]; 320 nM against Procathepsin L [8]; 4400 nM against Cathepsin B [9]; 2600 nM on Procathepsin L [10]; 1340 nM at Cathepsin S [12]. Also, the pKa (in general, the pH at which an ionisable group is half protonated) in [6] came out at 8.77. Further, the logP – broadly, the decadic logarithm of the partition coefficient of the neutral form, usually between octanol and water – in data set [11] came to 3.46.

Take `CN1CCN(c2nc(-c3ccc(C(=O)NC4(C(=O)NCC(F)(F)F)CCCCC4)cc3)cs2)CC1`: the figures for the IC50 in the data set with A20, against Cathepsin S [4] and on Cathepsin S [5] were > 100000 nM, 33000 nM and > 10000 nM, respectively. The pKa in data set [6] was 6.84. Also, the logP in data set [11] was 2.9.

As to `N#CCNC(=O)C1(NC(=O)c2ccc(-c3csc(N4CCOCC4)n3)cc2)CCCCC1`, the IC50 on Cathepsin K [1] was 2.3 nM; in the data set with Osteoclast, 41 nM; against Cathepsin K [2] it was 9.5 nM; in the data set on A20 it was > 100000 nM; against Cathepsin B [3] it was 4200 nM; against Cathepsin S [4], 8500 nM. For the same compound, the IC50 is 6700 nM against Cathepsin S [5]; 27000 nM on Cathepsin S [7]; > 10000 nM against Procathepsin L [8]; 2900 nM against Cathepsin B [9]; 24000 nM against Procathepsin L [10]; > 10000 nM at Cathepsin S [12].

Take `N#CCNC(=O)C1(NC(=O)c2ccc(N3CCOCC3)cc2)CCCCC1`: in [13], the Vd came out at 1.9 L/kg. Also, the IC50 against Cathepsin K [1] is 19 nM; with Osteoclast, 580 nM; at Cathepsin K [2], 72 nM; with A20, > 100000 nM; against Cathepsin B [3], 15400 nM; against Cathepsin S [4], 4500 nM. Moreover, the IC50 against Cathepsin S [5] was 8500 nM; on Cathepsin S [7], 52000 nM; at Procathepsin L [8], > 10000 nM; against Cathepsin B [9], 4400 nM; against Procathepsin L [10], 32000 nM; against Cathepsin S [12], 4800 nM. The compound also had a logP in data set [11] of 0.98. The compound also gave a concentration with Rattus norvegicus [14] of 170 nM.

`N#CCNC(=O)[C@H](CC1CCCCC1)NC(=O)c1ccccc1`: the half-inhibitory concentration (IC50) on Cathepsin K [1] is 1030 nM; in the data set with A20 it was 1220 nM; against Cathepsin B [3], 19000 nM; against Cathepsin S [4], 13 nM; against Cathepsin S [5], 40 nM; at Cathepsin S [7], 5.3 nM. Further, the IC50 against Procathepsin L [8] is 230 nM; on Cathepsin B [9], 940 nM; on Procathepsin L [10], 55 nM; on Cathepsin S [12] it was 10 nM.

`CN1CCN(c2nc(-c3ccc(C(=O)NC4(C(=O)NCC#N)CCCCC4)cc3)cs2)CC1`: the IC50 was determined as 0.25 nM at Cathepsin K [1]; 0.5 nM at Cathepsin K [2]; 6200 nM in the data set on A20; 1100 nM on Cathepsin B [3]; 5400 nM at Cathepsin S [4]; 318 nM at Cathepsin S [5]. Further, the IC50 came to 47000 nM against Cathepsin S [7]; 340 nM against Procathepsin L [8]; 17 nM against Cathepsin B [9]; 6300 nM against Procathepsin L [10]; 790 nM against Cathepsin S [12]. In data set [6], this compound registered a pKa of 7.01. In the data set with Rattus norvegicus [15], this compound yielded a Vdss of 11 L/kg. Moreover, the logP in [11] stood at 2.3. In the data set with Rattus norvegicus [16], this compound showed a concentration of 2400 nM.

With `CCCN1CCN(c2ccc(C(=O)NC3(C(=O)NCC#N)CCCCC3)cc2)CC1` [BALICATIB], the IC50 in the data set with A20 came out at 6180 nM; at Cathepsin B [3], 4800 nM; against Cathepsin S [4] it was 6350 nM; against Cathepsin S [5] it was 480 nM; against Cathepsin S [7] it was 65000 nM; on Procathepsin L [8], 48 nM. The IC50 is 61 nM on Cathepsin B [9], 503 nM against Procathepsin L [10] and 2900 nM against Cathepsin S [12]. Also, the pKa in data set [6] is 7.76. In the data set on Rattus norvegicus [15], the Vdss worked out at 4.7 L/kg. In addition, the logP in data set [11] was found to be 1.81.
